From ChEMBL document CHEMBL4257500, “Design, synthesis and antimycobacterial activity of hybrid molecules combining pyrazinamide with a 4-phenylthiazol-2-amine scaffold” (Medchemcomm, 2018)
≈ marks a conversion by molar mass, not a printed value.

Assays:
[1] = tested on: Mycobacterium tuberculosis; experiment: Antimycobacterial activity against Mycobacterium tuberculosis H37Rv assessed as growth inhibition at 6.25 ug/ml by BACTEC 460 radiometric assay relative to control; format: functional; conditions: read-out: GI
[2] = Solubility of compound in DMSO at 15 mg at room temperature; format: physicochemical
[3] = tested on: Mycobacterium tuberculosis; experiment: Antimycobacterial activity against Mycobacterium tuberculosis H37Rv ATCC 27294 incubated in dark for 5 days by Alamar Blue assay; format: functional; conditions: H37Rv ATCC 27294, 120 h
How it was run: (§1)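 Middlebrook 7H9 broth with 0.4% glycerol and 10% OADC, pH 6.6. Compounds in DMSO, final 100–1.56 µg/mL by twofold steps. Inoculum 0.5–1.0 McFarland in saline, diluted 10⁻¹. Static incubation at 37 °C, dark, humid, 5 days. Alamar Blue (resazurin/Tween 80) added, read after 24 h. MIC = lowest concentration preventing the blue-to-pink change by eye; turbidity also inspected. Isoniazid control.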

[4] = tested on: Mycolicibacterium smegmatis; experiment: Antimycobacterial activity against Mycobacterium smegmatis ATCC 607 incubated in dark for 48 hrs by resazurin assay; format: functional; conditions: ATCC 607, 48 h
How it was run: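 Broth microdilution in Middlebrook 7H9 with glycerol and OADC, pH 6.6. Inoculum 0.5–1.0 McFarland, diluted 1:20 in broth. Compounds in DMSO by binary dilution, final 3.91–500 µg/mL; DMSO ≤2.5% v/v. Sealed plates kept dark, 37 °C, no agitation. After 48 h, 0.01% resazurin added; read after a further 2.5 h. Run in duplicate.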

Mycobacterium avium = experiment: Antimycobacterial activity against Mycobacterium avium subsp. avium Chester ATCC 15769 incubated in dark for 5 days by Alamar Blue assay; format: functional; conditions: Chester ATCC 15769, 120 h; how it was run: as §1
HepG2 [5] = experiment: Cytotoxicity against human HepG2 cells assessed as decrease in cell viability after 24 hrs by MTS assay; format: cell-based; conditions: HepG2, 24 h
How it was run: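 HepG2 (passage 32–34) seeded at 1×10^4 cells/well and treated 24 h later. Compounds in DMSO, 0.1–1000 µM depending on solubility; DMSO ≤1%. Triplicates at 37 °C, 5% CO2 for 24 h. MTS reagent (CellTiter 96 AQueous One) for 2 h, absorbance at 490 nm. IC50 by nonlinear regression of absorbance relative to untreated cells.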

[6] = Selectivity index, ratio of IC50 for human HepG2 cells to MIC for Mycobacterium tuberculosis H37Rv ATCC 27294; format: toxicity; conditions: read-out: Selectivity Index
How it was run: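 SI = HepG2 IC50 / Mtb H37Rv MIC, with MIC converted to µM (µg/mL ÷ MW). HepG2 cells (passage 32–34) seeded at 1×10^4 per well. Treated after 24 h with 0.1–1000 µM depending on solubility, DMSO ≤1%, triplicates, 37 °C, 5% CO2, 24 h. Viability read by MTS-type reagent at 490 nm after 2 h. IC50 from nonlinear regression.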

Mycobacterium kansasii = experiment: Antimycobacterial activity against Mycobacterium kansasii Hauduroy ATCC 12478 incubated in dark for 5 days by Alamar Blue assay; format: functional, Mycobacterium kansasii ATCC 12478; conditions: 120 h
[7] = Solubility of compound in DMSO at 15 mg at 55 to 80 degC; format: physicochemical
HepG2 [8] = experiment: Cytotoxicity against human HepG2 cells assessed as decrease in cell viability after 48 hrs by CellTox green assay; format: cell-based; conditions: HepG2, 48 h
How it was run: (§2)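 HepG2 seeded at 1×10^4 cells/well, dosed the next day with compounds in DMSO at 0.1–500 µM; DMSO ≤1%. Triplicates at 37 °C, 5% CO2. CellTox Green reagent added after 24 h exposure, 15 min at room temperature, fluorescence Ex 485/Em 520 nm. Reading repeated 24 h later for the 48 h value. IC50 by nonlinear regression against untreated control.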

HepG2 [9] = experiment: Cytotoxicity against human HepG2 cells assessed as decrease in cell viability after 24 hrs by CellTox green assay; format: cell-based; conditions: HepG2, 24 h; how it was run: as §2

| SMILES | inhibition of growth at 6.25 µg/mL [1] | solubility [2] | MIC [3] | MIC [4] | MIC (Mycobacterium avium) | IC50 (HepG2 [5]) | selectivity ratio [6] | MIC (Mycobacterium kansasii) | solubility [7] | IC50 (HepG2 [8]) | IC50 (HepG2 [9]) |
| --- | --- | --- | --- | --- | --- | --- | --- | --- | --- | --- | --- |
| Cc1cnc(NC(=O)c2cnc(C(C)(C)C)c(Cl)n2)s1 | 15 to 65% | – | – | – | – | – | – | – | – | – | – |
| COc1ccc(-c2csc(NC(=O)c3cncc(Cl)n3)n2)cc1 | – | Insoluble | 4.5 µM | 62.5 µg/mL (≈ 180 µM) | > 12.5 µg/mL | > 25 µM | > 5.6 | 12.5 µg/mL (≈ 36 µM) | – | – | – |
| Cc1csc(NC(=O)c2cnc(C(C)(C)C)c(Cl)n2)n1 | 15 to 65% | – | – | – | – | – | – | – | – | – | – |
| Cc1cnc(NC(=O)c2cncc(Cl)n2)s1 | 15 to 65% | – | – | – | – | – | – | – | – | – | – |
| COc1ccc(-c2csc(NC(=O)c3cnccn3)n2)cc1OC | – | Soluble | > 50 µg/mL | > 125 µg/mL | > 50 µg/mL | – | – | > 50 µg/mL | – | – | – |
| O=C(Nc1nc(-c2ccccn2)cs1)c1cncc(Cl)n1 | – | – | > 50 µg/mL | > 125 µg/mL | > 50 µg/mL | – | – | > 50 µg/mL | Soluble | – | – |
| COc1ccc(-c2csc(NC(=O)c3cnc(Cl)cn3)n2)cc1 | – | – | 4.5 µM | > 500 µg/mL | > 50 µg/mL | > 75 µM | > 16.7 | > 50 µg/mL | Soluble | – | – |
| O=C(Nc1nc(-c2ccccc2)cs1)c1cncc(Cl)n1 | – | – | > 50 µg/mL | > 500 µg/mL | – | – | – | > 50 µg/mL | Soluble | – | – |
| COc1ccc(-c2csc(NC(=O)c3cncc(Cl)n3)n2)cc1OC | – | Insoluble | 4.1 µM | > 125 µg/mL | > 12.5 µg/mL | > 25 µM | > 6 | > 12.5 µg/mL | – | – | – |
| O=C(Nc1nc(-c2ccccc2)cs1)c1cnc(Cl)cn1 | – | – | > 100 µg/mL | > 500 µg/mL | > 100 µg/mL | – | – | > 100 µg/mL | Soluble | – | – |
| O=C(Nc1nc(-c2ccc(Cl)cc2)cs1)c1cnccn1 | – | Insoluble | > 12.5 µg/mL | 62.5 µg/mL (≈ 197 µM) | > 12.5 µg/mL | – | – | > 12.5 µg/mL | – | – | – |
| COc1ccc(-c2csc(NC(=O)c3cnc(Cl)cn3)n2)cc1OC | – | Insoluble | > 12.5 µg/mL | > 250 µg/mL | > 12.5 µg/mL | – | – | > 12.5 µg/mL | – | – | – |
| O=C(Nc1nc(-c2ccc(Cl)cc2)cs1)c1cncc(Cl)n1 | – | Soluble | > 12.5 µg/mL | 62.5 µg/mL (≈ 178 µM) | > 12.5 µg/mL | – | – | > 12.5 µg/mL | – | – | – |
| O=C(Nc1nc(-c2ccccn2)cs1)c1cnc(Cl)cn1 | – | – | > 50 µg/mL | > 125 µg/mL | > 50 µg/mL | – | – | > 50 µg/mL | Soluble | – | – |
| O=C(Nc1nc(-c2ccccc2)cs1)c1cnccn1 | – | Soluble | > 50 µg/mL | > 250 µg/mL | – | – | – | > 50 µg/mL | – | – | – |
| O=C(Nc1nc(-c2ccc(Cl)cc2)cs1)c1cnc(Cl)cn1 | – | Soluble | > 50 µg/mL | > 500 µg/mL | > 50 µg/mL | – | – | > 50 µg/mL | – | – | – |
| O=C(Nc1nc(-c2ccc(F)cc2)cs1)c1cnc(Cl)cn1 | – | Soluble | 9.4 µM | > 500 µg/mL | > 50 µg/mL | 24.8 µM | 2.7 | 12.5 µg/mL (≈ 37.3 µM) | – | 18.1 µM | 22.4 µM |
| CC(C)(C)c1ncc(C(=O)Nc2nccs2)nc1Cl | 15 to 65% | – | – | – | – | – | – | – | – | – | – |
| O=C(Nc1nc(-c2ccccn2)cs1)c1cnccn1 | – | – | 22.1 µM | > 125 µg/mL | > 50 µg/mL | > 25 µM | > 1.1 | > 50 µg/mL | Soluble | – | – |
| O=C(Nc1nc(-c2ccc(F)cc2)cs1)c1cncc(Cl)n1 | – | Soluble | 2.3 µM | > 250 µg/mL | 0.78 µg/mL (≈ 2.33 µM) | > 50 µM | > 21.5 | 0.78 µg/mL (≈ 2.33 µM) | – | > 50 µM | > 50 µM |
| Cc1csc(NC(=O)c2cncc(Cl)n2)n1 | 15 to 65% | – | – | – | – | – | – | – | – | – | – |
| NNC(=O)c1ccncc1 [ISONIAZID] | – | Soluble | 0.1 to 0.2 µg/mL | 7.8 to 15.6 µg/mL (≈ 56.9 to 114 µM) | 6.25 to 12.5 µg/mL (≈ 45.6 to 91.1 µM) | – | – | 12.5 to 25 µg/mL (≈ 91.1 to 182 µM) | – | – | – |
| O=C(O)c1cn(C2CC2)c2cc(N3CCNCC3)c(F)cc2c1=O [CIPROFLOXACIN] | – | – | 0.098 to 0.195 µg/mL | 0.098 to 0.195 µg/mL (≈ 0.296 to 0.589 µM) | 0.098 to 0.195 µg/mL (≈ 0.296 to 0.589 µM) | – | – | 0.098 to 0.195 µg/mL (≈ 0.296 to 0.589 µM) | – | – | – |
| O=C(Nc1nccs1)c1cncc(Cl)n1 | 15 to 65% | – | – | – | – | – | – | – | – | – | – |
| COc1ccc(-c2csc(NC(=O)c3cnccn3)n2)cc1 | – | Soluble | > 100 µg/mL | > 250 µg/mL | > 100 µg/mL | – | – | > 100 µg/mL | – | – | – |
| CO[C@H]1/C=C/O[C@@]2(C)Oc3c(C)c(O)c4c(O)c(c(/C=N/N5CCN(C)CC5)c(O)c4c3C2=O)NC(=O)/C(C)=C\C=C\[C@H](C)[C@H](O)[C@@H](C)[C@@H](O)[C@@H](C)[C@H](OC(C)=O)[C@@H]1C [RIFAMPIN] | – | – | 0.78 to 1.56 µg/mL | 0.78 to 1.56 µg/mL (≈ 0.948 to 1.9 µM) | 0.78 to 1.56 µg/mL (≈ 0.948 to 1.9 µM) | – | – | 0.78 to 1.56 µg/mL (≈ 0.948 to 1.9 µM) | – | – | – |
| O=C(Nc1nc(-c2ccc(F)cc2)cs1)c1cnccn1 | – | Insoluble | > 12.5 µg/mL | > 250 µg/mL | > 12.5 µg/mL | – | – | > 12.5 µg/mL | – | – | – |
